Assays:
[1] = Ratio of the amount of platinum bound per nucleotide to ri (0.01)
Method in brief: (§1)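 Linear pBR322 DNA (20 μg/mL) in 10 mM NaClO₄ incubated at 37 °C with Pt compound at input Pt/nucleotide ratio ri of 0.01–0.20; 24 h for the rb/ri series, aliquots at various times for kinetics. Unbound drug removed by ethanol/0.3 M sodium acetate (pH 4.8) precipitation of DNA; Pt bound per nucleotide (rb) measured by TXRF; rb/ri given as percent; mean ± SD.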

[2] = Ratio of the amount of platinum bound per nucleotide to ri (0.15); method in brief: as §1
[3] = Ratio of the amount of platinum bound per nucleotide to ri (0.05); method in brief: as §1
[4] = Ratio of the amount of platinum bound per nucleotide to ri (0.10); method in brief: as §1
[5] = Ratio of the amount of platinum bound per nucleotide to ri (0.20); method in brief: as §1

Ratio [1] [%]	Ratio [2] [%]	Ratio [3] [%]	Ratio [4] [%]	Ratio [5] [%]	Substance
97	80	95	90	75	CISPLATIN
85	70	82	76	68	Trans-[PtCl2(dimethylamine)isopropylamine)] (tdmaipa)

Reference: ChEMBL document CHEMBL1133750, “X-Ray structure of cytotoxic trans-[PtCl(2)(dimethylamine)(isopropylamine)]: interstrand cross-link efficiency, DNA sequence specificity, and inhibition of the B-Z transition” (J Med Chem, 2000)
